These results are taken from ChEMBL document CHEMBL1127689, “Novel 4-(aryloxy)tetrahydropyridine analogs of MPTP as monoamine oxidase A and B substrates” (J Med Chem, 1994).

Structures are written as SMILES.

In series [1] the target is T1, Amine oxidase [flavin-containing] B (Bos taurus, UniProt P56560).
T1 sequence (P56560 whole entry): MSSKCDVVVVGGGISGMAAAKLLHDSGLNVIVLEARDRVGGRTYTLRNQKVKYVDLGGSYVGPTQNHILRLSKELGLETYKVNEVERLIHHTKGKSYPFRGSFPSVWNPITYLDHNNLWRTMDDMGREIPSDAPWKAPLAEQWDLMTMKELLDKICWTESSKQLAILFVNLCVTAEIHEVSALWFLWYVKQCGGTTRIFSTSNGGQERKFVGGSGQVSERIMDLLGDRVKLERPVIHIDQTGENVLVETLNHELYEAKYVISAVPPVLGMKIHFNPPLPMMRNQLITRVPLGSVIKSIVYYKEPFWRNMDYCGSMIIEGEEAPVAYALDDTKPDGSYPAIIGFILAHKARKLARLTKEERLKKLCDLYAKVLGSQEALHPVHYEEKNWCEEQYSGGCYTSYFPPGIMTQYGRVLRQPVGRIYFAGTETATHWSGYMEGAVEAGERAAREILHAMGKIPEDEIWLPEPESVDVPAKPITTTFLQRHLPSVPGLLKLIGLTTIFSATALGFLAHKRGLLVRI
Put plainly: Turnover number (TN) for bovine mono-amine oxidase B MAO-B. The conditions noted are these: cattle. An outline of the steps: (§1)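 Bovine liver mitochondrial MAO-B, partially purified, at 0.087 μM. Four substrate concentrations were used, from 500–62.5 μM solutions in 100 mM sodium phosphate, pH 7.4. Each was equilibrated 1 min at 37 °C before enzyme was added. Amino enone formation was read at 324 nm every 3 s for 2 min, in duplicate. Km and TN came from Lineweaver-Burk double-reciprocal plots of initial rates.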

Series [2] addresses T2, Amine oxidase [flavin-containing] A (Homo sapiens, UniProt P21397).
T2 sequence (P21397 whole entry): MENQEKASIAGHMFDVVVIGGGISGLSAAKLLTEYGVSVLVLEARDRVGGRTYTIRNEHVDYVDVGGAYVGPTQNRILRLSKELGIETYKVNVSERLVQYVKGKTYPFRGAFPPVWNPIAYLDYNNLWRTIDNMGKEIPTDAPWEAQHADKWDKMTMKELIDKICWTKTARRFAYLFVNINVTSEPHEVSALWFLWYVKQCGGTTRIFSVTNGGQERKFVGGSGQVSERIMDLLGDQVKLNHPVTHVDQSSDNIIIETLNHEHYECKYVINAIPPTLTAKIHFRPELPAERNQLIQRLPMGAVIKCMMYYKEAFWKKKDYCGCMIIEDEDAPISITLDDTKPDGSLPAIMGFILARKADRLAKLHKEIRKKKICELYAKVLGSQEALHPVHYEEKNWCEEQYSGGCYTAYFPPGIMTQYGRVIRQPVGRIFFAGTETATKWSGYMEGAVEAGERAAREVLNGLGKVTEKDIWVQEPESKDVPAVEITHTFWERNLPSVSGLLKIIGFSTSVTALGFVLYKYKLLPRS
Put plainly: Turnover number (TN) for human mono-amine oxidase MAO-A. The gist of the method:
(§2)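 MAO-A preparation was diluted 1:4 in 20 mM phosphate, pH 7.4, with 20% w/v glycerol and used at 0.17 μM. Four substrate concentrations were used, from 500–62.5 μM solutions in 100 mM sodium phosphate, pH 7.4, after 1 min at 37 °C. Initial rates were taken from the 324 nm amino enone absorbance, read every 3 s for 2 min, in duplicate. Km and TN came from double-reciprocal plots.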

The target in series [3] is T2, Amine oxidase [flavin-containing] A. Put plainly: Ratio of turnover to Km for human MAO-A. The gist of the method:
as §2

Series [4] addresses T1, Amine oxidase [flavin-containing] B. In words: Ratio of turnover to Km for bovine MAO-B. Particulars: cattle. The gist of the method: as §1
Series [5] deals with T2, Amine oxidase [flavin-containing] A. Put plainly: Oxidation by human mono-amine oxidase MAO-A. An outline of the steps: as §2
Series [6] deals with T1, Amine oxidase [flavin-containing] B. In words: (§3) Oxidation by bovine mono-amine oxidase B MAO-B. Particulars: cattle. An outline of the steps:
as §1

Another series concerns the target T3, MAO-B (Bos taurus, UniProt P56560).
T3 sequence (P56560 whole entry): T1 sequence (P56560 whole entry)
The description is as §3. The conditions noted are these: cattle, bovine monoamine oxidase B (MAO-B) enzyme. An outline of the steps:
as §1

For the compound `CN1CC=C(Oc2ccc3ccccc3c2)CC1`, the TN in series [1] is 333 M min-1 M-1; in series [2], 207 M min-1 M-1. Further, the Ratio stood at 2685 in series [3] and 1214 in series [4].
The like results for `CN1CC=C(c2ccccc2)CC1` were, in that order, 204 M min-1 M-1, 20 M min-1 M-1, 143 and 523.
Taken in the same sequence, the figures for `CCCCc1ccc(OC2=CCN(C)CC2)cc1` were 92 M min-1 M-1, 85 M min-1 M-1, 1676 and 1090.
Consider `CN1CC=C(Cc2ccc3ccccc3c2)CC1`, for which the TN is 276 M min-1 M-1 in series [1] and 121 M min-1 M-1 in series [2]. Further, the Ratio in series [3] was found to be 3340; in series [4], 310. In addition, the Km in series [5] turned out to be 36 µM.
For the compound `CN1CC=C(Oc2ccc(Cl)cc2Cl)CC1`, the TN in series [1] was 223 M min-1 M-1; in series [2], 95 M min-1 M-1. The Ratio came out at 3290 in series [3] and 1334 in series [4].
For the compound `CN1CC=C(Oc2ccc(-c3ccccc3)cc2)CC1`, the TN in series [1] is listed as 103 M min-1 M-1; in series [2], 173 M min-1 M-1. Besides, the Ratio in series [3] was determined as 1710; in series [4], 363.
In the case of `CN1CC=C(Oc2ccccc2)CC1`, the TN in series [1] is recorded as 241 M min-1 M-1; in series [2], 130 M min-1 M-1. The Ratio stood at 2359 in series [3] and 4151 in series [4].
With `CN1CC=C(Oc2ccc(C(C)(C)C)cc2)CC1`, the TN was 22 M min-1 M-1 in series [1] and 111 M min-1 M-1 in series [2]. The Ratio in series [3] was 855; in series [4], 395.
For the compound `CN1CC=C(Cc2cccc3ccccc23)CC1`, the Km was 847 µM in series [6] and 167 µM in series [5]. The TN in series [1] is recorded as 89 M min-1 M-1; in series [2] it was 433 M min-1 M-1. The Ratio in series [3] was 2590; in series [4] it was 105.
As for `CN1CC=C(Cc2ccccc2)CC1`, the Km in series [6] amounted to 154 µM; in series [5], 66 µM. For the same compound, the TN is listed as 193 M min-1 M-1 in series [1] and 9 M min-1 M-1 in series [2]. Further, the figures for the Ratio in series [3] and in series [4] were 139 and 1250, respectively.
Take `CN1CC=C(Oc2cccc3ccccc23)CC1`: the TN in series [1] is reported as 81 M min-1 M-1; in series [2] it was 227 M min-1 M-1. For the same compound, the Ratio in series [3] is given as 1567; in series [4] it was 565.
Turning to `NCc1ccccc1` [BENZYLAMINE], the Km in series [6] came to 290 µM. Also, the TN in series [1] is on record as 283 M min-1 M-1. Besides, the Ratio in series [4] worked out at 963.
In the case of `CN1CC=C(Oc2cc3ccccc3c3ccccc23)CC1`, the Km at MAO-B is greater than 1000 µM. Also, the results for the TN in series [1] and in series [2] were > 200 M min-1 M-1 and 59 M min-1 M-1, respectively. The Ratio in series [3] turned out to be 212.
As to `CN1CC=C(Cc2cc3ccccc3c3ccccc23)CC1`, the TN is reported as > 53 M min-1 M-1 in series [1] and 365 M min-1 M-1 in series [2]. Also, the Ratio in series [3] was 759.
Take `NCCC(=O)c1ccccc1N` [KYNURAMINE]: the TN in series [2] is listed as 146 M min-1 M-1. For the same compound, in series [3], the Ratio is reported as 860. For the same compound, the Km in series [5] was found to be 170 µM.

As a reminder, the Km is the concentration of substrate that gives half-maximal velocity.
